For 13 compounds, inhibition, IC50 and Activity results are on record in ChEMBL document CHEMBL2346643, “Semisynthetic studies identify mitochondria poisons from botanical dietary supplements--geranyloxycoumarins from Aegle marmelos” (Bioorg Med Chem, 2013).

Broadly, the inhibition is the change of the read-out against control, counted positive when it falls. Broadly, the IC50 is the point on the concentration scale where inhibition reaches its midpoint.

Structures are written as SMILES. Activity calls are given as the source filed them. The calls are words filed in the database; no cut-off is given here. Where only a bound is given, the exact number is not on record here.

Assay [1] relates to T47D. As to the kind of experiment: Inhibition of mitochondrial ETC complex 1 in human T47D cells assessed as inhibition of oxygen consumption after 5 to 10 mins by Clarke-type electrode analysis. The class given is cell-based. The procedure, abridged: (§1)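 For acute exposure, intact T47D cells received compound at 3, 10 or 30 μM for 5–10 min. Oxygen consumption was then measured with a Clarke-type electrode, with rotenone at 1–100 nM as control. Results are % inhibition of the untreated rate, averaged over two independent experiments with deviation from the average.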

Assay [2] concerns the target Mitochondrial complex I (NADH dehydrogenase). As to the kind of experiment: Inhibition of mitochondrial ETC complex 1 in human T47D cells assessed as inhibition of 1,10-phenanthroline-induced HIF1 activation incubated for 30 mins prior to 1,10-phenanthroline-challenge measured after 16 hrs by luciferase reporter assay. The class given is cell-based. The procedure, abridged: (§2)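 pHRE-luc reporter transfected T47D cells were exposed for 16 h to hypoxia (1% O2) or to chemical hypoxia (10 μM 1,10-phenanthroline) in the presence of compound. The highest concentration tested was 30 μM. Luciferase signal was expressed as % inhibition of the induced control. IC50 and 95% CI came from one representative concentration-response experiment run in triplicate. Cycloheximide at 10 μM served as control.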
A general note: Reporter assays use an easily measured gene product as a stand-in for the process of interest.

Assay [3] relates to T47D. As to the kind of experiment: Antiproliferative activity against human T47D cells at 30 uM after 48 hrs by SRB assay. It is filed as functional, cell-based. The procedure, abridged: (§3)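 T47D or MDA-MB-231 breast tumor cells were exposed to 1, 3, 10 and 30 μM for 48 h or 144 h (6 d). For the 6 d exposure, medium was replaced after 3 days with fresh medium containing compound. Stocks were 4 mM in 2-propanol, with final solvent below 0.75%. Viability was measured by sulforhodamine B and expressed as % inhibition of the untreated control: [1−(OD treated/OD control)]×100.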
In general terms: In SRB staining, fixed cells bind dye roughly in proportion to their protein.

In assay [4] the test system is T47D. As to the kind of experiment: Antiproliferative activity against human T47D cells at 1 to 30 uM after 144 hrs by SRB assay. The class given is functional, cell-based. The procedure, abridged:
as §3

Assay [5] relates to MDA-MB-231. As to the kind of experiment: Antiproliferative activity against human MDA-MB-231 cells at 30 uM after 48 hrs by SRB assay. It is filed as functional, cell-based. The procedure, abridged:
as §3

In assay [6] the target is Mitochondrial complex I (NADH dehydrogenase). As to the kind of experiment: Inhibition of mitochondrial ETC complex 1 in human T47D cells assessed as inhibition of 1% O2-induced HIF1 activation incubated for 30 mins prior to 1% O2-challenge measured after 16 hrs by luciferase reporter assay. It is filed as cell-based. The procedure, abridged: as §2
The subject of assay [7] is MDA-MB-231. As to the kind of experiment: Antiproliferative activity against human MDA-MB-231 cells at 1 to 10 uM after 48 hrs by SRB assay. The class given is functional, cell-based. The procedure, abridged: as §3
In assay [8] the test system is MDA-MB-231. As to the kind of experiment: Antiproliferative activity against human MDA-MB-231 cells at 1 to 30 uM after 144 hrs by SRB assay. The class given is functional, cell-based. Summed up: as §3
In assay [9] the test system is T47D. As to the kind of experiment: Inhibition of mitochondrial ETC complex 1 in human T47D cells assessed as inhibition of oxygen consumption at 30 uM after 5 to 10 mins by Clarke-type electrode analysis. The class given is cell-based. Summed up: as §1
Assay [10] relates to T47D. As to the kind of experiment: Antiproliferative activity against human T47D cells at 1 to 10 uM after 48 hrs by SRB assay. It is filed as functional, cell-based. Summed up: as §3
The subject of assay [11] is T47D. As to the kind of experiment: Inhibition of mitochondrial ETC complex 1 in human digitonin-permeabalized T47D cells assessed as inhibition of malate/pyruvate-initiated respiration at 30 uM after 2 hrs by Clarke-type electrode analysis. The class given is cell-based.
Assay [12] relates to T47D. As to the kind of experiment: Inhibition of mitochondrial ETC complex 4 in human digitonin-permeabalized T47D cells assessed as inhibition of ascorbate/TMPD-initiated respiration at 30 uM after 2 hrs by Clarke-type electrode analysis in presence of antimycin A. It is filed as cell-based.
For assay [13], the system named is T47D. As to the kind of experiment: Inhibition of mitochondrial ETC complex 1 in human digitonin-permeabalized T47D cells assessed as inhibition of malate/pyruvate-initiated respiration at 30 uM after 2 hrs by Clarke-type electrode analysis in presence of succinate. The class given is cell-based.
The test system of assay [14] is T47D. As to the kind of experiment: Inhibition of mitochondrial ETC complex 2 in human digitonin-permeabalized T47D cells assessed as inhibition of succinate-initiated respiration at 30 uM after 2 hrs by Clarke-type electrode analysis. The class given is cell-based.
In assay [15] the test system is T47D. As to the kind of experiment: Inhibition of mitochondrial ETC complex 4 in human digitonin-permeabalized T47D cells assessed as inhibition of ascorbate/TMPD-initiated respiration at 10 uM after 2 hrs by Clarke-type electrode analysis in presence of antimycin A. It is filed as cell-based. Summed up:
(§4)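 T47D cells were pretreated for 2 h with 10 μM compound (rotenone control 0.01 μM), then detached, washed and permeabilized with digitonin. Substrates and inhibitors were added in sequence while O2 uptake was followed by Clarke electrode. Respiration was started with malate/pyruvate (complex I) or succinate (complex II). Antimycin A then blocked complex III, and TMPD/ascorbate re-initiated respiration via complex IV. Rates were normalized to the untreated control.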

Assay [16] concerns T47D. As to the kind of experiment: Inhibition of mitochondrial ETC complex 1 in human T47D cells assessed as inhibition of oxygen consumption at 10 uM after 2 hrs by Clarke-type electrode analysis. The class given is cell-based. The procedure, abridged:
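T47D cells were pretreated with 10 μM compound, or 0.01 μM rotenone, for 2 h. Cells were then detached and washed, and the oxygen consumption rate was measured with a Clarke-type electrode. Results are % inhibition relative to untreated controls.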

Assay [17] concerns T47D. As to the kind of experiment: Inhibition of mitochondrial ETC complex 1 in human T47D cells assessed as inhibition of oxygen consumption at 10 uM after 10 mins by Clarke-type electrode analysis. The class given is cell-based. Summed up: as §1
In assay [18] the test system is T47D. As to the kind of experiment: Inhibition of mitochondrial ETC complex 1 in human digitonin-permeabalized T47D cells assessed as inhibition of malate/pyruvate-initiated respiration at 10 uM after 2 hrs by Clarke-type electrode analysis. The class given is cell-based. Summed up: as §4
The subject of assay [19] is T47D. As to the kind of experiment: Inhibition of mitochondrial ETC complex 2 in human digitonin-permeabalized T47D cells assessed as inhibition of succinate-initiated respiration at 10 uM after 2 hrs by Clarke-type electrode analysis. It is filed as cell-based. Summed up: as §4
In assay [20] the test system is MDA-MB-231. As to the kind of experiment: Antiproliferative activity against human MDA-MB-231 cells at 10 uM after 48 hrs by SRB assay. The class given is functional, cell-based. The procedure, abridged:
(§5)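 Cells exposed 48 h to compounds at 1, 3, 10 and 30 μM (pure compounds from 4 mM 2-propanol stocks, final solvent <0.75%). Viability read by sulforhodamine B staining. Value is % inhibition versus untreated control, [1-(OD treated/OD control)]×100. Cycloheximide 10 μM and rotenone 1 and 10 nM served as controls.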

The test system of assay [21] is T47D. As to the kind of experiment: Antiproliferative activity against human T47D cells at 10 uM after 48 hrs by SRB assay. The class given is functional, cell-based. Summed up:
as §5

Regarding `CCCCCCCCCCC(=O)O[C@H](CC/C(C)=C/COc1ccc2ccc(=O)oc2c1)C(C)(C)O` [R-(+)-MARMIN-6'-UNDECANOATE], the inhibition entry in assay [1] was “Dose-dependent effect”; in assay [9] it was 30%. In addition, the values for the IC50 in assay [2] and in [6] were 3.67 µM and 0.87 µM, respectively. Besides, the outcome in [3], in [4], in assay [5], in [7], in assay [8] and in [10] was Active.
As to `CC(C)=CCC/C(C)=C/COc1ccc2ccc(=O)oc2c1` [AURAPTENE], the inhibition entry in assay [11] is “Active”. Also, the results for the inhibition result in assay [1] and in assay [9] were “Dose-dependent effect” and 30%, respectively. Besides, the inhibition result in assay [12], in assay [13] and in [14] was “inactive” each time. Besides, the half-maximal inhibitory concentration (IC50) worked out at 18.8 µM in assay [2] and 10.2 µM in [6]. For the same compound, the outcome in assay [7] and in assay [10] was Active.
Turning to `CC(C)=CCOc1ccc(CCNC(=O)/C=C/c2ccccc2)cc1` [DEHYDROMARMELINE], the inhibition result in assay [11] is “Active”. The inhibition entry in [12], in assay [13] and in assay [14] was “inactive” in each case. Also, the half-inhibitory concentration (IC50) in [2] was above 30 µM; in assay [6] it was 15.1 µM. Moreover, the inhibition in [9] came to 70%.
On to `CCCCCCCC(=O)O[C@H](CC/C(C)=C/COc1ccc2ccc(=O)oc2c1)C(C)(C)O` [R-(+)-MARMIN-6'-OCTANOATE], for which the inhibition entry was “Dose-dependent effect” in [1], 39% in assay [16], 28% in [17] and 30% in assay [9]. Besides, the inhibition result in assay [15] was “inactive”. For the same compound, the IC50 in assay [2] stood at 3.71 µM; in [6], 3.08 µM. Also, the result in [3], in [4], in assay [5], in assay [7], in assay [8] and in [10] was Active.
As for `COc1cc2ccc(=O)oc2cc1OC/C=C(\C)CCC=C(C)C`, the figures for the inhibition entry in assay [1] and in assay [9] were “Dose-dependent effect” and 30%, respectively. Further, the 50% inhibitory concentration (IC50) was found to be 24.2 µM in [2] and 17.5 µM in assay [6]. The outcome in assay [7] and in assay [10] was Active.
With `C/C(=C\COc1ccc2ccc(=O)oc2c1)CC[C@@H](O)C(C)(C)Cl`, in assay [11], the inhibition entry was “Active”. For the same compound, the inhibition entry in assay [1] is “Dose-dependent effect”; in assay [9], 30%. Moreover, the inhibition entry in assay [12], in assay [13] and in assay [14] was “inactive” in each case. For the same compound, the IC50 in assay [2] turned out to be 11.1 µM; in assay [6], 16.7 µM. Also, the result in [7] and in assay [10] was Active.
As for `COc1cc(C[C@H]2CO[C@H](c3ccc(O)c(OC)c3)[C@H]2COC(=O)CC(C)C)ccc1O` [(+)-9'-ISOVALEROXYLARICIRESINOL], the results for the IC50 in assay [2] and in [6] were 4.9 µM and 9.1 µM, respectively. Further, the inhibition result in assay [9] was “inactive”.
As to `C/C(=C\COc1ccc2ccc(=O)oc2c1)CC[C@@H](O)C(C)(C)O` [R-(+)-MARMIN], the 50% inhibitory concentration (IC50) in assay [2] and in [6] was above 30 µM throughout. The result in assay [7] and in [10] was Active. For the same compound, in assay [9], the inhibition came to 20%.
Take `COC(C)(C)[C@H](O)CC/C(C)=C/COc1ccc2ccc(=O)oc2c1`: the inhibition entry in [1] was “Dose-dependent effect”; in assay [9] it was 30%. Moreover, the results for the IC50 in assay [2] and in [6] were above 30 µM and 19.3 µM, respectively. Also, the outcome in assay [7] and in assay [10] was Active.
As for `CCCCC/C=C\C/C=C\CCCCCCCC(=O)O[C@H](CC/C(C)=C/COc1ccc2ccc(=O)oc2c1)C(C)(C)O` [R-(+)-MARMIN-6'-LINOLEATE], the inhibition worked out at 68% in assay [18]; 62% in [16]; 6% in [17]; 41% in assay [19]; 25% in assay [9]. In [15], the inhibition entry was “inactive”. Besides, the IC50 in assay [2] was found to be 2.35 µM; in assay [6], 0.92 µM. Further, the result in assay [4], in assay [7], in assay [8] and in assay [10] was Active.
As to `C=C(C)[C@H](O)CC/C(C)=C/COc1ccc2ccc(=O)oc2c1`, the inhibition result was “Dose-dependent effect” in assay [1]; 16% in assay [18]; 31% in assay [16]; 27% in assay [17]; 16% in [19]; 30% in [9]. For the same compound, the inhibition result in assay [15] was “inactive”. Besides, the figures for the IC50 in assay [2] and in assay [6] were 21.8 µM and 10.4 µM, respectively. In addition, the outcome in assay [7] and in assay [10] was Active.
Consider `C[C@@H]1C[C@@H]([C@H](O)CC2CC(=O)NC(=O)C2)C(=O)[C@@H](C)C1`, for which the outcome in [20] and in assay [21] was Active.
In the case of `CCCCCCCCCCCCCCCC(=O)O[C@H](CC/C(C)=C/COc1ccc2ccc(=O)oc2c1)C(C)(C)O` [R-(+)-MARMIN-6'-PALMITATE], the IC50 in [2] and in [6] was above 30 µM in each case. For the same compound, the outcome in assay [7] and in assay [10] was Active. Besides, the inhibition in assay [9] stood at 20%.
